Results from ChEMBL document CHEMBL5247577, “Improved Selective Class I HDAC and Novel Selective HDAC3 Inhibitors: Beyond Hydroxamic Acids and Benzamides” (ACS Med Chem Lett, 2019).
pIC50: −log10 of the molar value. Active and inactive are the calls of the source. The calls are words filed in the database; no cut-off is given here.

Key:
[1] = Unbound fraction in human plasma; type: ADME, cell-free
Histone deacetylase 2 = Histone deacetylase 2 (Homo sapiens, UniProt Q92769); assay: Inhibition of human HDAC2
Chain of Histone deacetylase 2 (Q92769 whole entry): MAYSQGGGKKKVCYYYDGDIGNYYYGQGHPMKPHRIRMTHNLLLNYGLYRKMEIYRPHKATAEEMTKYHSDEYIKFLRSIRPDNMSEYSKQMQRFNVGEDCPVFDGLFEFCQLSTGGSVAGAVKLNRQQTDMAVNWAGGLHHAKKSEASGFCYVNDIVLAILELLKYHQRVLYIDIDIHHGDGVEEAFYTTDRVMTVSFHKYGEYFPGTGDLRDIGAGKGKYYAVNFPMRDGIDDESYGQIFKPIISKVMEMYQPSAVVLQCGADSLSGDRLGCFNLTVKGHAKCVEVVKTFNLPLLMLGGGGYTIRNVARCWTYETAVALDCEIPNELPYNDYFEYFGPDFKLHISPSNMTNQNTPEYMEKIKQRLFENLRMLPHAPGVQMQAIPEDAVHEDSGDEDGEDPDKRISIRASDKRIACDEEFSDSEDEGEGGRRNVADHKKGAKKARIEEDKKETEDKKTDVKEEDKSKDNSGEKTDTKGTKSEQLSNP

[2] = Oral bioavailability in Gottigen pig by LC/MS/MS analysis; type: ADME, organism-based, Sus scrofa; conditions: in vivo
Outline: (§1)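 Compound dosed as the tartrate salt. Oral doses were 20 mg/kg in mouse, 10 mg/kg in rat and 5 mg/kg in minipig.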

Cytochrome P450 2C9 = Cytochrome P450 2C9 (Homo sapiens, UniProt P11712); assay: Inhibition of CYP2C9 (unknown origin); type: ADME
Chain of Cytochrome P450 2C9 (P11712 whole entry): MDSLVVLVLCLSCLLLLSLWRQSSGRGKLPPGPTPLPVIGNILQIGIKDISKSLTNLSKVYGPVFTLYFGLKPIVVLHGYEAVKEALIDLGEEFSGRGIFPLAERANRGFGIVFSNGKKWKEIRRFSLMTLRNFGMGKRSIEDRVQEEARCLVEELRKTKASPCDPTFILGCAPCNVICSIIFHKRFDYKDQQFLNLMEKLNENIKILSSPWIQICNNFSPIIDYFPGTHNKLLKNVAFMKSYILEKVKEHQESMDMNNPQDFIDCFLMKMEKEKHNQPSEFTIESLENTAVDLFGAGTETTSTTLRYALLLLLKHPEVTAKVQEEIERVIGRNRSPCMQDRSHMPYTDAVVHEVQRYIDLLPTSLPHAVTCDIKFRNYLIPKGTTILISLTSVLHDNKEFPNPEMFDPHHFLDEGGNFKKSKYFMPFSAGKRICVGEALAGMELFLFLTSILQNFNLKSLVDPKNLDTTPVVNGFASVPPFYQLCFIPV

[3] = Volume of distribution at steady state in NMRI mouse at 20 mg/kg, po or 2 mg/kg, iv by LC/MS/MS analysis; type: ADME, organism-based; conditions: in vivo; outline: as §1
[4] = biological target: Histone deacetylase 4 (Homo sapiens) (UniProt P56524); assay: Inhibition of human HDAC4 at 5 uM
[5] = Volume of distribution at steady state in Gottigen pig by LC/MS/MS analysis; type: ADME, Sus scrofa; conditions: in vivo, read-out: Vdss; outline: as §1
[6] = biological target: T1, Histone deacetylase 7 (Homo sapiens) (UniProt Q8WUI4); assay: Inhibition of human HDAC7 at 5 uM
T1 sequence (whole entry): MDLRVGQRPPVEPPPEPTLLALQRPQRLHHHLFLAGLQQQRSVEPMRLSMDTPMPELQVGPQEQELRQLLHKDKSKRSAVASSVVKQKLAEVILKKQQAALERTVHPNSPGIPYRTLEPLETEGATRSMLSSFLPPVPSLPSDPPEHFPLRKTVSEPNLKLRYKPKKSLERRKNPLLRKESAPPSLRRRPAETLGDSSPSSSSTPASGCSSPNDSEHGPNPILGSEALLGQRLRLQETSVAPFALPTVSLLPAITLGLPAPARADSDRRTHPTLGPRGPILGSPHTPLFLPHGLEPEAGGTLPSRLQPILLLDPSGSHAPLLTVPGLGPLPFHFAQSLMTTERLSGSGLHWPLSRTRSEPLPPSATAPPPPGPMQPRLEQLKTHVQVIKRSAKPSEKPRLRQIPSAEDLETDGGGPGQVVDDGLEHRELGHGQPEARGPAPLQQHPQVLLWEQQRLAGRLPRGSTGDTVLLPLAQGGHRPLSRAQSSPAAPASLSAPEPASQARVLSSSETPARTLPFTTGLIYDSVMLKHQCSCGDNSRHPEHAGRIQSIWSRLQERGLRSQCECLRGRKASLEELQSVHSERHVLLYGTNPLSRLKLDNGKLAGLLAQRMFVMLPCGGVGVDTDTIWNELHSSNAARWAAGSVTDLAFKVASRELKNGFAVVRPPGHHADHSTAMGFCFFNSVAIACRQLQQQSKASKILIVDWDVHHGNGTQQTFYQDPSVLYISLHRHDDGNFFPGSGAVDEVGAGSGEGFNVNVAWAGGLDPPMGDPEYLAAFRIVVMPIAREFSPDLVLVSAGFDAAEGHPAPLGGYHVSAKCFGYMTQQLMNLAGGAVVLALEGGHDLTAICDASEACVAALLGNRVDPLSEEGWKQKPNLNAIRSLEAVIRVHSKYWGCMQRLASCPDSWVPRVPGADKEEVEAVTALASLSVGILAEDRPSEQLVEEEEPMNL

[7] = Permeability of the compound in porcine brain endothelial cells by BBB assay; type: ADME, cell-based, Sus scrofa, Endothelial cell; conditions: pig; read-out: permeability
[8] = Half life in Wistar rat plasma at 10 mg/kg, po or 2 mg/kg,iv by LC/MS/MS analysis; type: ADME, organism-based; outline: as §1
[9] = Genotoxicity in Escherichia coli by Ames test; type: toxicity
Outline: (§2)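 Bacterial reverse mutation assay in two strains, Salmonella typhimurium and Escherichia coli, scoring reverse mutations.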

[10] = biological target: Voltage-gated inwardly rectifying potassium channel KCNH2 (Homo sapiens, UniProt Q12809); assay: Inhibition of hERG potassium channel incubated for 4 hrs by fluorescence polarization assay; type: toxicity
Histone deacetylase 1 = Histone deacetylase 1 (Homo sapiens, UniProt Q13547); assay: Inhibition of human recombinant his tagged HDAC1 expressed in baculovirus expression system using FLUOR DE LYS-SIRT1 as fluorogenic substrate preincubated for 10 mins followed by substrate addition and measured after 1 hr by spectrophotometer based analysis
Chain of Histone deacetylase 1 (Q13547 whole entry): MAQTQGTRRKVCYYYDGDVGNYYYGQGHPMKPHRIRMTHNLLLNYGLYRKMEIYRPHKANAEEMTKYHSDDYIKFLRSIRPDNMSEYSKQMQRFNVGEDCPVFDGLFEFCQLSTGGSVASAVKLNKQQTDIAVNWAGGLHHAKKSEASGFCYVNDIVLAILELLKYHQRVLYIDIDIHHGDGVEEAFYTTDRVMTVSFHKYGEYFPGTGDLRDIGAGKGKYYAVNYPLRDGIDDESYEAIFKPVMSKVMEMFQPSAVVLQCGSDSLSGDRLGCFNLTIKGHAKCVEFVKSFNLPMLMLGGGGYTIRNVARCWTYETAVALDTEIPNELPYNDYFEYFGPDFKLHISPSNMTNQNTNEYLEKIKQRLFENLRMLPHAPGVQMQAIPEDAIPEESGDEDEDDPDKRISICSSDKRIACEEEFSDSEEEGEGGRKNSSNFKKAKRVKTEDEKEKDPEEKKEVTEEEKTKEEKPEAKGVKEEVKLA

[11] = biological target: Histone deacetylase 5 (Homo sapiens) (UniProt Q9UQL6); assay: Inhibition of human HDAC5 at 5 uM
Chain of Histone deacetylase 5 (Homo sapiens) (Q9UQL6 whole entry): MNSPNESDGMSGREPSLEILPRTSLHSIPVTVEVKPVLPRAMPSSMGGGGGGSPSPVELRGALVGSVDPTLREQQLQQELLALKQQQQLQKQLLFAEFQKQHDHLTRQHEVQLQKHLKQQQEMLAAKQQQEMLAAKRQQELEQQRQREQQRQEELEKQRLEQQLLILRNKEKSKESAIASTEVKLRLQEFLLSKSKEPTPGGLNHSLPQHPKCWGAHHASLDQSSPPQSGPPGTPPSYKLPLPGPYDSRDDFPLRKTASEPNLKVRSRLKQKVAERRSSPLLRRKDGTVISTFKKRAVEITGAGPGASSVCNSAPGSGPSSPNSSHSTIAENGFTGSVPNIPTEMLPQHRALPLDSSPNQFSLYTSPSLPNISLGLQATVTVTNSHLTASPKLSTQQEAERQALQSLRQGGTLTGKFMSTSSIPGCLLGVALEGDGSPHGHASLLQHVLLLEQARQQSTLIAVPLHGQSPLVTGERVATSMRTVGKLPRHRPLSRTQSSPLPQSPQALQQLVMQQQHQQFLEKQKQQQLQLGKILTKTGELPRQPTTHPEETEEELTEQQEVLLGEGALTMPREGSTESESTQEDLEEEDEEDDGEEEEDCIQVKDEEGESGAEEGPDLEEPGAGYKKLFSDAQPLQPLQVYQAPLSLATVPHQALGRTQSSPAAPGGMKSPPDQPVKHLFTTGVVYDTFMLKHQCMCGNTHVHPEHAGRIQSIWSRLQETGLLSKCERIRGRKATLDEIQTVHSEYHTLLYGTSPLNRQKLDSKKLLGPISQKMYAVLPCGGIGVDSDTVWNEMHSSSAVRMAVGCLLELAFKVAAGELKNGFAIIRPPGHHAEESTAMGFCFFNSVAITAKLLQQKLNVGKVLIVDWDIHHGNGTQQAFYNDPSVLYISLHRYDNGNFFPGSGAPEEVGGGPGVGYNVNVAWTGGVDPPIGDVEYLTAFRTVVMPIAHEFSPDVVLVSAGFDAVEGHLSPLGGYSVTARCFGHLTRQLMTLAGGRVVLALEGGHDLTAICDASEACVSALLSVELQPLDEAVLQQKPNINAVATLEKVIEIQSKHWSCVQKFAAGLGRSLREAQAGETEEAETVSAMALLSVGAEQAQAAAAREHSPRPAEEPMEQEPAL

[12] = Oral bioavailability in NMRI mouse at 20 mg/kg by LC/MS/MS analysis; type: ADME, organism-based; conditions: in vivo; outline: as §1
[13] = Volume of distribution at steady state in Wistar rat at 10 mg/kg, po or 2 mg/kg,iv by LC/MS/MS analysis; type: ADME, organism-based; conditions: in vivo; outline: as §1
[14] = AUC in Wistar rat plasma at 5 to 20 mg/kg, po by LC/MS/MS analysis; type: ADME, organism-based; set-up: route po; conditions: dose 5-20 mg/kg
Outline: (§3)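 Compound given orally as its tartrate salt at 20 mg/kg in mouse, 10 mg/kg in rat and 5 mg/kg in minipig.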

[15] = Oral bioavailability in Wistar rat at 10 mg/kg by LC/MS/MS analysis; type: ADME, organism-based; conditions: in vivo; outline: as §1
Cytochrome P450 3A4 = Cytochrome P450 3A4 (Homo sapiens, UniProt P08684); assay: Inhibition of CYP3A4 (unknown origin); type: ADME
[16] = biological target: Sodium channel protein type 5 subunit alpha (Homo sapiens, UniProt Q14524); assay: Inhibition of Nav1.5 (unknown origin)
Chain of Sodium channel protein type 5 subunit alpha (Q14524 whole entry): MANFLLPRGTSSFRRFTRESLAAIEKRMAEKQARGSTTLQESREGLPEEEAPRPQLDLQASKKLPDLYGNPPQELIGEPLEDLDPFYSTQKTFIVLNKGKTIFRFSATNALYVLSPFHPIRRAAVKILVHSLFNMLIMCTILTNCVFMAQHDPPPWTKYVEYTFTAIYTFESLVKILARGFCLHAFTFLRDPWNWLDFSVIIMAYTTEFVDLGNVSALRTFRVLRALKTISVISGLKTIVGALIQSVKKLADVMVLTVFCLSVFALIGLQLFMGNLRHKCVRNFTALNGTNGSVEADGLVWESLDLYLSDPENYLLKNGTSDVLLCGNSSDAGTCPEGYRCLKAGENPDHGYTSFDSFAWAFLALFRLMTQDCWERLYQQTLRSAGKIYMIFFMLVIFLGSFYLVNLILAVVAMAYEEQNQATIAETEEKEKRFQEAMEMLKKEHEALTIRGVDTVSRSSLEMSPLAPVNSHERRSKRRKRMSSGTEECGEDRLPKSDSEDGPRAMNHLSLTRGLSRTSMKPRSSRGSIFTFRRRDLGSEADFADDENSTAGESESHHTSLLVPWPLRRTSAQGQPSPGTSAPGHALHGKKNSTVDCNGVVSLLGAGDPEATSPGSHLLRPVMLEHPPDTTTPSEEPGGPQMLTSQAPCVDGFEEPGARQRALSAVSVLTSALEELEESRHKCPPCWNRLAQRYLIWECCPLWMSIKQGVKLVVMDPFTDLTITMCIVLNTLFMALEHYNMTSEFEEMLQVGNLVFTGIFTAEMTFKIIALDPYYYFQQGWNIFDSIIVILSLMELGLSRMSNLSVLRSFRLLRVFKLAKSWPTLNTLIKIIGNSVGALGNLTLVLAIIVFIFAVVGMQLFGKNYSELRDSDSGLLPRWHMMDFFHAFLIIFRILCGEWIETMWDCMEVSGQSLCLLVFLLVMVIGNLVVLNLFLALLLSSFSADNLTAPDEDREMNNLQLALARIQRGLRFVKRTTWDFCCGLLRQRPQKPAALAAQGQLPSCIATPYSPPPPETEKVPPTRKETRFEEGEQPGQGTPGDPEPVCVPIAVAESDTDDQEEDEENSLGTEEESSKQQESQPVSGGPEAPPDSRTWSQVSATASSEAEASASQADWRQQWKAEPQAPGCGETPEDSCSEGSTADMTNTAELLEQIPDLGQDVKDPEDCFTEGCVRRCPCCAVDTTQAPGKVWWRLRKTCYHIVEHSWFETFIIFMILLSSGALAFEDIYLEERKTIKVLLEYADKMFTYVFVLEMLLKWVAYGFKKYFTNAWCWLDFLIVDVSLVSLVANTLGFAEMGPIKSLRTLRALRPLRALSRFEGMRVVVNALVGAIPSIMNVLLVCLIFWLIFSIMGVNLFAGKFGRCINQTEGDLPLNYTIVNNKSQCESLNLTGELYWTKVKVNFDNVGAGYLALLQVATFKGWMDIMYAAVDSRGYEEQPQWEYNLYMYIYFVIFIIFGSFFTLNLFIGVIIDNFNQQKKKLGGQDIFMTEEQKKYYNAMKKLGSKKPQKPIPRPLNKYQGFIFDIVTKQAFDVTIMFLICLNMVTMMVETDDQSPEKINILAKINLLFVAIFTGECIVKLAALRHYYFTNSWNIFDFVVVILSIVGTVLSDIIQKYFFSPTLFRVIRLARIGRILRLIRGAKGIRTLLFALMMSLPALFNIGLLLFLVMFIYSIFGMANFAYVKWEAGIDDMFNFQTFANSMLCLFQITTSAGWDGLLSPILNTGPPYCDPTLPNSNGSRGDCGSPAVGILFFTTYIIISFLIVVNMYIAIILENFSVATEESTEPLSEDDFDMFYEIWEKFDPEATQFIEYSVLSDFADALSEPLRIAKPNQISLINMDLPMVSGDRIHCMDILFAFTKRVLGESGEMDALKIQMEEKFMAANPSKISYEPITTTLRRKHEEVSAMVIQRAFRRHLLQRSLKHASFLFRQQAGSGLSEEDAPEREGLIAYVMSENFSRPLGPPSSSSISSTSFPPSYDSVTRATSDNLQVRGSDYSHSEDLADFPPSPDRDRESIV

[17] = Half life in NMRI mouse plasma at 20 mg/kg, po or 2 mg/kg, iv by LC/MS/MS analysis; type: ADME, organism-based; outline: as §1
[18] = Genotoxicity in Salmonella typhimurium by Ames test; type: toxicity; conditions: salmonella enterica subsp. enterica serovar typhimurium; outline: as §2
Histone deacetylase 3 = Histone deacetylase 3 (Homo sapiens, UniProt O15379); assay: Inhibition of human HDAC3 expressed in baculovirus infected insect cells using FLUOR DE LYS-SIRT1 as fluorogenic substrate preincubated for 10 mins followed by substrate addition and measured after 1 hr by spectrophotometer based analysis
Chain of Histone deacetylase 3 (O15379 whole entry): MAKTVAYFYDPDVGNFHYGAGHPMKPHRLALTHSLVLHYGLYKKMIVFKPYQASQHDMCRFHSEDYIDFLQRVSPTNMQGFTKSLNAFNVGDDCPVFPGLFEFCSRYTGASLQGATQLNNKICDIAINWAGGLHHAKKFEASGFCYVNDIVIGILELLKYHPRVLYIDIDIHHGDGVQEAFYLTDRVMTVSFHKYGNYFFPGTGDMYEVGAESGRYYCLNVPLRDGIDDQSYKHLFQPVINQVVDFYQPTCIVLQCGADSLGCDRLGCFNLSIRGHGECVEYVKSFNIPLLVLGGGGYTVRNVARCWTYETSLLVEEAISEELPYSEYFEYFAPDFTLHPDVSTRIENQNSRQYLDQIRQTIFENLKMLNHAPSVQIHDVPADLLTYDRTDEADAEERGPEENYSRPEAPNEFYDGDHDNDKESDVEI

Cytochrome P450 2D6 = Cytochrome P450 2D6 (Homo sapiens, UniProt P10635); assay: Inhibition of CYP2D6 (unknown origin); type: ADME
[19] = Half life in Gottigen pig plasma by LC/MS/MS analysis; type: ADME, Sus scrofa; outline: as §1
[20] = AUC in NMRI mouse plasma at 5 to 20 mg/kg, po by LC/MS/MS analysis; type: ADME, organism-based; set-up: route po; conditions: in vivo, dose 5-20 mg/kg; outline: as §3
[21] = AUC in Gottigen pig plasma 5 to 20 mg/kg, po by LC/MS/MS analysis; type: ADME, organism-based, Sus scrofa; set-up: route po; conditions: dose 5-20 mg/kg; outline: as §3

## CCC(=O)CCCCC[C@H](NC(=O)C1CN(C)C1)c1ncc(-c2cc3ccccc3nc2OC)o1
[1]
  fraction unbound: 0.018
Histone deacetylase 2
  pIC50: 8.55
[2]
  bioavailability: 30%
Cytochrome P450 2C9
  pIC50: < 4.70
[3]
  Vdss: 3.2 L/kg
[4]
  inhibition: inactive
[5]
  Vd: 0.64 L/kg
[6]
  inhibition: inactive
[7]
  Papp: 10.5 ×10⁻⁶ cm/s
[8]
  half-life: 3.3 h
[9]
  Activity: Non-Toxic
[10]
  pIC50: 5.44
Histone deacetylase 1
  pIC50: 8.77
[11]
  inhibition: inactive
[12]
  F: 62%
[13]
  Vdss: 5.3 L/kg
[14]
  AUC: 21.5 µM·h
[15]
  bioavailability: 100%
Cytochrome P450 3A4
  pIC50: < 4.70
[16]
  pIC50: < 4.80
[17]
  half-life: 3.3 h
[18]
  Activity: Non-Toxic
Histone deacetylase 3
  pIC50: 8.96
Cytochrome P450 2D6
  pIC50: < 4.70
[19]
  half-life: 3.7 h
[20]
  AUC: 9.3 µM·h
[21]
  AUC: 2.6 µM·h
